# Assay results published in PMC2645920 (Journal of the American Chemical Society, 2008).
# Columns and labels:
# [1] = Dynamic light scattering; assay type: physicochemical; details: 750 μM in 1X PBS
# Summary of the method: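 Test compound dissolved in 1X PBS (pH 7.2), pre-filtered, and read at 22 °C with a 25 mW, 750 nm laser and a 90° detector. Detergent runs added 0.01% Triton-X 100. Each sample got ten repeat measurements, filtered on sum of squares and baseline error. Hr was derived by regularization from the autocorrelation decay. Intensity (kcps) is the mean of three or more measurements, compared with buffer.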
# [2] = target: 5′-FAM-CCG-(CUG)10-CGG-3′ RNA (Seq. A); assay: Fluorescence titration; assay type: binding; details: FT
# [3] = tested on: (CUG)109 RNA – MBNL1 protein interaction; assay: Enzyme Fragment Complementation; assay type: biochemical; details: EFC assay, immobilized (CUG)109 RNA, PL-MBNL1
# [4] = target: HIV-1 frameshift stimulatory sequence (FSS) RNA hairpin (Seq. F); assay: Fluorescence titration; assay type: binding; details: FT
Molecule,Hr (hydrodynamic radius) ([1]; pH 7.2) [nm],Intensity ([1]; pH 7.2) [kcps],Hr (hydrodynamic radius) ([1]; pH 7.2 + Triton-X 100 (0.01%)) [nm],Intensity ([1]; pH 7.2 + Triton-X 100 (0.01%)) [kcps],Kd [2] [nM],Inhibitory effect on (CUG)n – MBNL1 interaction [3],Kd [4] [nM]
Nc1c(/N=N/c2ccc(-c3ccc(/N=N/c4cc(S(=O)(=O)O)c5ccccc5c4N)cc3)cc2)cc(S(=O)(=O)O)c2ccccc12 [Congo Red],69.25,242±10,40.72,190±24,–,–,–
(Quin-Cys-Pro-Phe)2 [Compound 5-5],–,–,–,–,> 40000,do not show any inhibitory effect,350 ± 110
